Converted amounts (≈) assume the structure as drawn. The source made the active and inactive calls. No cut-off for these calls is given here.
Legend:
[1] = test system: Mycobacterium tuberculosis; assay: Antitubercular activity against Mycobacterium tuberculosis H37Rv P887 at 158 uM incubated for 1 to 9 days by inverted microscopic analysis; type: functional
How it was run: (§1)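 Bacteria immobilised in 0.5% agarose within microfluidic channels of a 96-well chip. Compound (0–632 μM; rifampicin 0–19.4 μM) supplied in Middlebrook 7H9 with 10% OADC and allowed to diffuse in. Incubated at 37 °C; channel boundary imaged by inverted microscopy (40×) at 1, 3, 5, 7 and 9 days. MIC90 taken as lowest concentration giving 90% growth inhibition. Triplicate.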

[2] = test system: Mycobacterium tuberculosis; assay: Antitubercular activity against Mycobacterium tuberculosis H37Rv P887 incubated for 1 to 9 days by inverted microscopic analysis; type: functional; how it was run: as §1
[3] = test system: Mycobacterium tuberculosis; assay: Antitubercular activity against MDR Mycobacterium tuberculosis M22 incubated for 1 to 9 days by inverted microscopic analysis; type: functional; how it was run: as §1
[4] = test system: Mycobacterium tuberculosis; assay: Antitubercular activity against MDR Mycobacterium tuberculosis X23 incubated for 1 to 9 days by inverted microscopic analysis; type: functional
[5] = test system: Mycobacterium tuberculosis; assay: Antitubercular activity against XDR Mycobacterium tuberculosis X24 incubated for 1 to 9 days by inverted microscopic analysis; type: functional; how it was run: as §1
[6] = test system: Mycobacterium tuberculosis; assay: Antitubercular activity against XDR Mycobacterium tuberculosis X59 incubated for 1 to 9 days by inverted microscopic analysis; type: functional; how it was run: as §1
[7] = Lipophilicity, logP of the compound; type: physicochemical; settings: octanol/water
MRC5 [8] = assay: Antiinflammatory activity against IFN-gamma-stimulated human MRC5 cells assessed as reduction of IL-1beta mRNA level at 20 uM incubated for 3 hrs by RT-PCR analysis relative to control; type: functional; set-up: scale not given: the % may be the effect or the level left
How it was run: (§2)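 MRC-5 cells cultured in DMEM with 10% FBS at 37 °C, 5% CO2, then stimulated with or without 20 ng/mL IFN-γ in presence or absence of test agent for 3 h. Competitive RT-PCR; targets amplified 25 cycles (annealing 57 °C). Band densitometry expressed relative to β-actin mRNA. Mean ± SD.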

MRC5 [9] = assay: Antiinflammatory activity against IFN-gamma-stimulated human MRC5 cells assessed as reduction of IL-6 mRNA level at 20 uM incubated for 3 hrs by RT-PCR analysis relative to control; type: functional; set-up: scale not given: the % may be the effect or the level left; how it was run: as §2
MRC5 [10] = assay: Antiinflammatory activity against IFN-gamma-stimulated human MRC5 cells assessed as reduction of IL-12 mRNA level at 20 uM incubated for 3 hrs by RT-PCR analysis relative to control; type: functional; set-up: scale not given: the % may be the effect or the level left; how it was run: as §2
MRC5 [11] = assay: Antiinflammatory activity against IFN-gamma-stimulated human MRC5 cells assessed as reduction of TNF-alpha mRNA level at 20 uM incubated for 3 hrs by RT-PCR analysis relative to control; type: functional; set-up: scale not given: the % may be the effect or the level left; how it was run: as §2
MRC5 [12] = assay: Antiinflammatory activity against IFN-gamma-stimulated human MRC5 cells assessed as reduction of MMP-1 mRNA level at 20 uM incubated for 3 hrs by RT-PCR analysis relative to control; type: functional; set-up: scale not given: the % may be the effect or the level left; how it was run: as §2
[13] = biological target: Mitogen-activated protein kinase; ERK1/ERK2 (Homo sapiens) (UniProt P27361+P28482); assay: Downregulation of ERK1/2 phosphorylation in IFN-gamma-induced human MRC5 cells at 20 uM pretreated for 1 hr followed by IFN-gamma stimulation for 3 hrs by Western blot analysis; type: cell-based
How it was run: (§3)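 MRC-5 cells pretreated with 20 μM agent for 1 h, then 20 ng/mL IFN-γ for 3 h. Cytoplasmic lysates prepared; 20 μg protein run on 10% SDS-PAGE and transferred to PVDF. Membranes blocked in 5% BSA/TBST and probed overnight at 4 °C with phospho-specific and total MAPK antibodies. β-Actin used as loading control.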

[14] = biological target: T1, MAP kinase p38 (Homo sapiens) (UniProt O15264+Q15759+Q16539+P53778); assay: Downregulation of p38 phosphorylation in IFN-gamma-induced human MRC5 cells at 20 uM pretreated for 1 hr followed by IFN-gamma stimulation for 3 hrs by Western blot analysis; type: cell-based; how it was run: as §3
[15] = biological target: Mitogen-activated protein kinase 8/9 (Homo sapiens) (UniProt P45983+P45984); assay: Downregulation of JNK1/2 phosphorylation in IFN-gamma-induced human MRC5 cells at 20 uM pretreated for 1 hr followed by IFN-gamma stimulation for 3 hrs by Western blot analysis; type: cell-based; how it was run: as §3
MRC5 [16] = assay: Antiinflammatory activity against IFN-gamma-stimulated human MRC5 cells assessed as reduction of TNF-alpha production at 5 uM after 24 hrs by ELISA relative to control; type: functional; set-up: scale not given: the % may be the effect or the level left
How it was run: (§4)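 MRC-5 cells stimulated with IFN-γ and exposed to test agent for 24 h. TNF-α and IL-12 in culture media measured by sandwich ELISA: capture antibody coated overnight at 4 °C, blocking 1 h, sample 2 h at RT, detection antibody 1 h, TMB substrate, stopped with 1 N H2SO4, OD 450 nm. Mean ± SD of at least three independent experiments.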

MRC5 [17] = assay: Antiinflammatory activity against IFN-gamma-stimulated human MRC5 cells assessed as reduction of TNF-alpha production at 10 uM after 24 hrs by ELISA relative to control; type: functional; set-up: scale not given: the % may be the effect or the level left; how it was run: as §4
MRC5 [18] = assay: Antiinflammatory activity against IFN-gamma-stimulated human MRC5 cells assessed as reduction of IL-12 production at 5 uM after 24 hrs by ELISA relative to control; type: functional; set-up: scale not given: the % may be the effect or the level left; how it was run: as §4
MRC5 [19] = assay: Antiinflammatory activity against IFN-gamma-stimulated human MRC5 cells assessed as reduction of IL-12 production at 10 uM after 24 hrs by ELISA relative to control; type: functional; set-up: scale not given: the % may be the effect or the level left; how it was run: as §4
Mus musculus [20] = assay: Antiinflammatory activity against LPS-induced BALB/c mouse lung inflammation model assessed as lowering of IL-12 level at 0.01 to 0.5 mg/kg, ip administered for 1 hr followed by LPS stimulation for 12 hrs relative to vehicle-treated control; type: functional, organism-based
How it was run: (§5)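 Female BALB/c mice, 6 weeks old, acclimatised 1 week; 6 groups of 3. Test agent (0.01, 0.1 or 0.5 mg/kg) given ip; 1 h later LPS 10 mg/kg ip in PBS. Sacrifice at 12 h. Whole lungs homogenised in NP-40 lysis buffer at 4 °C and centrifuged. Cytokines in supernatant measured by ELISA (OD 450 nm).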

Mus musculus [21] = assay: Antiinflammatory activity against LPS-induced BALB/c mouse lung inflammation model assessed as lowering of IL-1beta level at 0.01 to 0.5 mg/kg, ip administered for 1 hr followed by LPS stimulation for 12 hrs relative to vehicle-treated control; type: functional, organism-based; how it was run: as §5
Mus musculus [22] = assay: Antiinflammatory activity against LPS-induced BALB/c mouse lung inflammation model assessed as lowering of IL-6 level at 0.01 to 0.5 mg/kg, ip administered for 1 hr followed by LPS stimulation for 12 hrs relative to vehicle-treated control; type: functional, organism-based; how it was run: as §5
Mus musculus [23] = assay: Antiinflammatory activity against LPS-induced BALB/c mouse lung inflammation model assessed as lowering of IFN-gamma level at 0.01 to 0.5 mg/kg, ip administered for 1 hr followed by LPS stimulation for 12 hrs relative to vehicle-treated control; type: functional, organism-based; how it was run: as §5
[24] = Toxicity in mouse at 0.01 to 0.5 mg/kg assessed as irritability; type: organism-based; settings: in vivo
[25] = Toxicity in mouse at 0.01 to 0.5 mg/kg assessed as twisting; type: organism-based; settings: in vivo
[26] = Toxicity in mouse at 0.01 to 0.5 mg/kg assessed as breathing; type: organism-based; settings: in vivo
[27] = Toxicity in mouse at 0.01 to 0.5 mg/kg assessed as weight loss; type: organism-based; settings: in vivo
[28] = Toxicity in mouse at 0.01 to 0.5 mg/kg assessed as death; type: organism-based; settings: in vivo
[29] = Toxicity in mouse at 0.01 to 0.5 mg/kg assessed as change in AST level; type: organism-based; settings: in vivo
How it was run: (§6)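 BALB/c mice, 3 per group, given 0.01, 0.1 or 0.5 mg/kg ip; LPS 10 mg/kg ip 1 h later. Sacrificed at 12 h. Serum AST, ALT and BUN measured on an automated clinical analyser. Mean ± SD.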

[30] = Toxicity in mouse at 0.01 to 0.5 mg/kg assessed as change in ALT level; type: organism-based; settings: in vivo; how it was run: as §6
[31] = Toxicity in mouse at 0.01 to 0.5 mg/kg assessed as change in BUN level; type: organism-based; settings: in vivo; how it was run: as §6
[32] = Cytotoxicity against human HaCaT cells assessed as cell survival rate at 158 uM after 24 hrs by MTT assay; type: cell-based; settings: read-out: Survival
How it was run: (§7)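 Cells treated for 24 h with test agent (0–400 μM) or rifampicin (0–16 μM), then MTT assay. Survival taken as A570 of treated cells over A570 of untreated cells, as a percentage. Average of triplicates from three independent experiments.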

[33] = Cytotoxicity against mouse NIH/3T3 cells assessed as cell survival rate at 158 uM after 24 hrs by MTT assay; type: cell-based, NIH3T3; settings: read-out: Survival; how it was run: as §7
[34] = Cytotoxicity against human MRC5 cells assessed as cell survival rate at 158 uM after 24 hrs by MTT assay; type: cell-based; settings: read-out: Survival; how it was run: as §7
[35] = Cytotoxicity against human HaCaT cells assessed as cell survival rate at 316 uM after 24 hrs by MTT assay; type: cell-based; settings: read-out: Survival; how it was run: as §7
[36] = Cytotoxicity against mouse NIH/3T3 cells assessed as cell survival rate at 316 uM after 24 hrs by MTT assay; type: cell-based, NIH3T3; settings: read-out: Survival; how it was run: as §7
[37] = Cytotoxicity against human MRC5 cells assessed as cell survival rate at 316 uM after 24 hrs by MTT assay; type: cell-based; settings: read-out: Survival; how it was run: as §7
[38] = Cytotoxicity against human HaCaT cells assessed as cell survival rate at 400 uM after 24 hrs by MTT assay; type: cell-based; settings: read-out: Survival; how it was run: as §7
[39] = Cytotoxicity against mouse NIH/3T3 cells assessed as cell survival rate at 400 uM after 24 hrs by MTT assay; type: cell-based, NIH3T3; settings: read-out: Survival; how it was run: as §7
[40] = biological target: Mitogen-activated protein kinase 3 (Homo sapiens) (UniProt P27361); assay: Binding affinity to human ERK1 expressed in Escherichia coli BL21 by fluorescence quenching based spectrofluorometric analysis
How it was run: (§8)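 C-terminally His6-tagged ERK1 or p38 MAPK expressed in E. coli and purified. Protein at 10 μM in 50 mM sodium phosphate, 100 mM NaCl, pH 8.0, titrated with ligand to 1:10 protein:ligand. Excitation 290 nm, emission 290–500 nm. Binding constant K derived from fluorescence quenching.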

[41] = biological target: T1, MAP kinase p38 (Homo sapiens); assay: Binding affinity to human C-terminally His-tagged p38 expressed in Escherichia coli BL21 by fluorescence quenching based spectrofluorometric analysis; how it was run: as §8

Mitogen-activated protein kinase; ERK1/ERK2 (Homo sapiens), sequence (P27361 whole entry, looked up): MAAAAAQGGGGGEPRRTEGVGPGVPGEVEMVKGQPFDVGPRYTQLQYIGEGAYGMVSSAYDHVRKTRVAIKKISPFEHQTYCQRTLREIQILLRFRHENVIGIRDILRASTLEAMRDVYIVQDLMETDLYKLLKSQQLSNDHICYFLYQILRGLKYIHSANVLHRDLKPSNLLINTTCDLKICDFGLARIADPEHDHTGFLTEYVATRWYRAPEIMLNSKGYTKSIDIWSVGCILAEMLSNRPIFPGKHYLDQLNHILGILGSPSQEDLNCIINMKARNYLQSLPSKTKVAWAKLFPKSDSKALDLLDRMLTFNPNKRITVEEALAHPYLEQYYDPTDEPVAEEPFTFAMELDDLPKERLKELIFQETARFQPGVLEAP
Mitogen-activated protein kinase; ERK1/ERK2 (Homo sapiens), sequence (P28482 whole entry, looked up): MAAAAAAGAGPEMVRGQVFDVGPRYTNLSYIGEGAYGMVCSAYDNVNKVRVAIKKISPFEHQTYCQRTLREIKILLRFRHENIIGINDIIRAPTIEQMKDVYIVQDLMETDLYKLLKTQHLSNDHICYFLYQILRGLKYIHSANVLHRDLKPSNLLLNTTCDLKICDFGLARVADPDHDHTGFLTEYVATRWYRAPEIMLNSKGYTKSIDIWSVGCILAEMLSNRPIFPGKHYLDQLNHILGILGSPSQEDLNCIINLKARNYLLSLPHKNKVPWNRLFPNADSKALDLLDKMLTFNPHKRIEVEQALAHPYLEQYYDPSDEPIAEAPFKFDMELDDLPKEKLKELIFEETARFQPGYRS
Mitogen-activated protein kinase 3 (Homo sapiens), sequence (P27361 whole entry): as the sequence (P27361 whole entry, looked up) above
Mitogen-activated protein kinase 8/9 (Homo sapiens), sequence (P45983 whole entry, looked up): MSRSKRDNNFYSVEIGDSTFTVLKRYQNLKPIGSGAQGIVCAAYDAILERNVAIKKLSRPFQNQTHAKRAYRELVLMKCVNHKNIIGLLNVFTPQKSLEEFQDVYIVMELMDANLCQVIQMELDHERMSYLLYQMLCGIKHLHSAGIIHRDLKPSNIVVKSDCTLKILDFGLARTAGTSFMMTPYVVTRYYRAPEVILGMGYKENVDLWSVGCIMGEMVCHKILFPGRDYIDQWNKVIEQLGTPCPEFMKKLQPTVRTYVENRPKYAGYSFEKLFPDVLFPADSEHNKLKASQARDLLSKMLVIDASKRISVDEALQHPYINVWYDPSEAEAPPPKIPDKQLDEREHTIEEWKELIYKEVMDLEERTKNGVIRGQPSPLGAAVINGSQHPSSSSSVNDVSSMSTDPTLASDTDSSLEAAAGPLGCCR
Mitogen-activated protein kinase 8/9 (Homo sapiens), sequence (P45984 whole entry, looked up): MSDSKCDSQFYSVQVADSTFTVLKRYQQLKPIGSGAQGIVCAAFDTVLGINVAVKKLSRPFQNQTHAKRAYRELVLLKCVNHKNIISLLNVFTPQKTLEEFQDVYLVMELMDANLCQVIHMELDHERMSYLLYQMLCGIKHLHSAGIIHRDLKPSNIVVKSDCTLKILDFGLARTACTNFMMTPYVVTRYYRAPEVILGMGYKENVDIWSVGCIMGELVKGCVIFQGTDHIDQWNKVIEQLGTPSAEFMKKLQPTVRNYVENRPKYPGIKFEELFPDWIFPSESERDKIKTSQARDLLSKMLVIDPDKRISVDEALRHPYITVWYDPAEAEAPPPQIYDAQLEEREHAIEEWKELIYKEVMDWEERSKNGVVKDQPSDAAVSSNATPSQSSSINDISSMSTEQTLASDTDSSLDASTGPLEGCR

COc1cc(-c2oc3cc(O)cc(O)c3c(=O)c2O)ccc1O [ISORHAMNETIN]
inhibition at 158 µM [1]: 90% | MIC90 [2]: 158 µM (≈ 50 µg/mL) | MIC90 [3]: 316 µM (≈ 99.9 µg/mL) | MIC90 [4]: 316 µM (≈ 99.9 µg/mL) | MIC90 [5]: 316 µM (≈ 99.9 µg/mL) | MIC90 [6]: 316 µM (≈ 99.9 µg/mL) | logP [7]: 1.86 | Activity (MRC5 [8]): 39% | Activity (MRC5 [9]): 69% | Activity (MRC5 [10]): 76% | Activity (MRC5 [11]): 56% | Activity (MRC5 [12]): 41% | Activity [13]: Active | Activity [14]: Active | Activity [15]: inactive | Activity (MRC5 [16]): 37.5% | Activity (MRC5 [17]): 43.75% | Activity (MRC5 [18]): 45% | Activity (MRC5 [19]): 50% | Activity (Mus musculus [20]): Active | Activity (Mus musculus [21]): Active | Activity (Mus musculus [22]): Active | Activity (Mus musculus [23]): Active | Activity [24]: Non-Toxic | Activity [25]: Non-Toxic | Activity [26]: Non-Toxic | Activity [27]: Non-Toxic | Activity [28]: Non-Toxic | Activity [29]: Non-Toxic | Activity [30]: Non-Toxic | Activity [31]: Non-Toxic | viability at 24 h, 158 µM [32]: 90% | viability at 24 h, 158 µM [33]: 78% | viability at 24 h, 158 µM [34]: 54% | viability at 24 h, 316 µM [35]: 71% | viability at 24 h, 316 µM [36]: 63% | viability at 24 h, 316 µM [37]: 47% | viability at 24 h, 400 µM [38]: 66% | viability at 24 h, 400 µM [39]: 58% | K [40]: 4.46 ×10⁶ /M | K [41]: 7.6 ×10⁶ /M

From ChEMBL document CHEMBL4477177, “Antituberculosis Activity of a Naturally Occurring Flavonoid, Isorhamnetin” (J Nat Prod, 2016)
